Compound activity from PubChem.
OX1R antag-1: antagonists of human orexin 1 receptor (OX1R); OX1R-expressing cells, FRET antagonist read-out; inhibition, % at 6.6 µM; hit rate 1.8% among 330,000; in the data active = inhibition mostly above about 38%, no sharp cut-off; inactive = mostly below about 40%;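 note: 0% = agonist challenge alone and 100% = reference antagonist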
GalR3 antag: GalR3 antagonists in HEK293 cells, primary screen, cell-based, fluorescence readout. Galanin receptor type 3 (Homo sapiens), O60755. HEK293 GalR3-CNG cAMP membrane potential fluorescence; galR3 body fused to GalR1 C-terminus. inhibition, % at 3 µM. hit rate 0.44% among 360,000;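 active = inhibition above the screen-wide average plus 3 SD, cut at about 13% in these data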;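 note: forskolin and galanin both at EC90 stimulate the cells; cAMP rise reported by CNG channel membrane potential dye signal; 0% = forskolin plus galanin with DMSO and 100% = forskolin alone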
Target sequence (O60755 1-299 limits assumed): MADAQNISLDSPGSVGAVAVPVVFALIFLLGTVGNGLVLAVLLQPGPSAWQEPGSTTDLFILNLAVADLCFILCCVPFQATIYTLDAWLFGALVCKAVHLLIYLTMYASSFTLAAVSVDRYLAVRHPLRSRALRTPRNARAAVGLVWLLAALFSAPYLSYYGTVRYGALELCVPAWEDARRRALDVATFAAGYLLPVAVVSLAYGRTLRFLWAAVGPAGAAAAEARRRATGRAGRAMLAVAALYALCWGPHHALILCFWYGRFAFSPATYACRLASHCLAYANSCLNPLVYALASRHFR
CHO parental Ca: ATP-evoked calcium signal inhibitors, parental CHO, primary screen, counter-screen for OX1R antagonist project, cell-based, fluorescence, Fluo-8 calcium dye; parental CHO-K1, ATP-induced calcium, Fluo-8 fluorescence; inhibition, % at 5.6 µM; AID 463079, 2010; hit rate 0.63% among 330,000;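 active = inhibition above that plate's mean sample inhibition plus 3 SD, cut at about 26% in these data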;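 note: 0% = ATP-challenged DMSO wells and 100% = DMSO wells without ATP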
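Material – parental CHO cells · Reagent – ATP stimulus · Compound – single nominal dose of 5.6 µM per compound · Detection – Fluo-8 fluorescence · Read-out basis – percent inhibition of calcium signal · Controls – ATP-challenged DMSO wells low, unchallenged DMSO wells high · Repeats – no replicates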
GPR7 antag: GPR7 receptor antagonists, primary screen, cell-based, fluorescence, single concentration. Neuropeptides B/W receptor type 1 (Homo sapiens), P48145. GPR7-expressing cells, fluorescence antagonist assay. inhibition, % at 4.4 µM. hit rate 1.1% among 290,000. AID 1861, 2009; in the data active = inhibition above about 16%, passing the limit was not always enough;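 note: cells stimulated with the agonist NPW; 0% = agonist with vehicle and 100% = vehicle without agonist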
Target sequence (P48145 whole entry, looked up): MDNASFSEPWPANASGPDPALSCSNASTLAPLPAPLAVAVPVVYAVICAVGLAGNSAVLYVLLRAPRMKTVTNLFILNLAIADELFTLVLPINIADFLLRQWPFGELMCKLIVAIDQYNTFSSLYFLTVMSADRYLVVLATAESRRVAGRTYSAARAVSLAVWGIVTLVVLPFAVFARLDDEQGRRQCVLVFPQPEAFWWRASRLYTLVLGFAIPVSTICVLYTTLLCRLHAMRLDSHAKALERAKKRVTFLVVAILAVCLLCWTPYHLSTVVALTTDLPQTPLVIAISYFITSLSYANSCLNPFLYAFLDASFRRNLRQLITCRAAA
OX1R antag-2: OX1R (HCRTR1) antagonists, primary screen, fluorescence, CHO/OX1R cells, Fluo-8 calcium, orexin A; Orexin/Hypocretin receptor type 1 (Homo sapiens), O43613; Fluo-8 calcium fluorescence; inhibition, % at 5 µM; hit rate 0.43% among 330,000;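 active = inhibition above its plate's threshold, mean inhibition of all tested compounds on the plate plus 3 SD, cut at about 37% in these data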;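 note: 0% = orexin A challenge wells and 100% = SB-334867-A antagonist wells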
GPR7 antag cf: GPR7 receptor antagonists, confirmation, cell-based, fluorescence, single concentration; GPR7-expressing cells, calcium fluorescence antagonist mode; shares compounds with GPR7 antag; hit rate 52% among 2,400; inhibition, % at 4.4 µM; in the data active = inhibition above about 24%;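 note: stimulated with the GPR7 agonist NPW; 0% = agonist plus vehicle and 100% = vehicle alone without agonist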
MCHR1 antag: MCHR1 antagonists in cells, counter-screen for GPR7 antagonist project, cell-based, fluorescence, human | MCHR1-expressing cells, fluorescence antagonist assay | shares compounds with GPR7 antag | inhibition, % at 4.4 µM | hit rate 62% among 2,400; in the data active = inhibition above about 22%;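 note: 0% = vehicle with agonist and 100% = vehicle without agonist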
* marks the source's active call; other numbers are inactive results. Only some compounds are listed: those with a hit (about 3.1% of all), similar ones and a draw of the others.

Screening Cc1ccc(Cn2c(=N)n(CC(O)COc3ccccc3)c3ccccc32)cc1 (configuration not stated) returned OX1R antag-1 -7, GalR3 antag -12, CHO parental Ca 41*, GPR7 antag 29*, OX1R antag-2 52*, GPR7 antag cf 43* and MCHR1 antag 71*.
Cc1nc(C)c(C(=O)Nc2ccccc2)s1 was read as OX1R antag-1 19, GalR3 antag -1, CHO parental Ca -5, GPR7 antag 22*, OX1R antag-2 -13, GPR7 antag cf 3 and MCHR1 antag -5.
`COc1ccc(OC)c(/C=N/NC(=O)c2cc3c(OC)c(OC)ccc3[nH]2)c1` gave OX1R antag-1 29, GalR3 antag -5, CHO parental Ca -11, GPR7 antag -6 and OX1R antag-2 -21.
`COCc1cc(=O)[nH]c2cc(NC(=O)C(C)(C)CCl)c(C)cc12` gave OX1R antag-1 14, GalR3 antag -2, CHO parental Ca -8, GPR7 antag -8 and OX1R antag-2 -19.
For Cc1cc(C)cc(N=C2NC(=O)/C(=C/c3cccs3)S2)c1 the results were OX1R antag-1 26, GalR3 antag -6, CHO parental Ca -20, GPR7 antag -11 and OX1R antag-2 -32.
For CCCCN1/C(=C/c2cccc[n+]2C)Sc2cc(NC(C)=O)ccc21 the results were OX1R antag-1 0, GalR3 antag -9, CHO parental Ca -2, GPR7 antag 5 and OX1R antag-2 -10.
`O=C(CC(C(=O)N1CCc2ccccc21)n1ccnc1)NCC1CCCO1` (configuration not stated) gave OX1R antag-1 25, GalR3 antag -5, CHO parental Ca 0, GPR7 antag 24*, OX1R antag-2 -11, GPR7 antag cf 4 and MCHR1 antag 4.
Nc1nc2cc3c(cc2cc1C(=O)NCCc1c[nH]c2ccccc12)OCO3 was read as GalR3 antag 4.
Screening CCN=C1NC(c2cccc(F)c2)C(C(=O)OC)=C(C)N1Cc1ccccc1C(F)(F)F (configuration not stated) returned GalR3 antag -4.
Screening CCc1ccc(-c2cc(C)no2)cc1S(=O)(=O)NCc1ccccc1OC returned OX1R antag-1 36, GalR3 antag 0, CHO parental Ca 7, GPR7 antag 31*, OX1R antag-2 15, GPR7 antag cf 7 and MCHR1 antag 31*.
For CC(=O)c1cccc(NC(=O)c2ccc(N(C)S(=O)(=O)c3ccc(C)cc3)cc2)c1 the results were OX1R antag-1 18, GalR3 antag -2, CHO parental Ca 4, GPR7 antag 30*, OX1R antag-2 9, GPR7 antag cf 5 and MCHR1 antag 37*.
For O=C1NC[C@H](CCCCN2C[C@H](Cc3ccc(O)cc3)N(CCc3ccccc3)C(=O)C2=O)N(Cc2ccccc2)C1=O the results were GalR3 antag -7.
Screening CCCCn1c(NC(C)=O)c(C#N)c2nc3ccccc3nc21 returned OX1R antag-1 24, GalR3 antag -5, CHO parental Ca -14, GPR7 antag 6 and OX1R antag-2 -21.
`CCOc1cc(CNC2CCCC2)cc(Cl)c1OCc1ccc(F)cc1` gave OX1R antag-1 20, GalR3 antag -8, CHO parental Ca 12, GPR7 antag 25*, OX1R antag-2 6, GPR7 antag cf 49* and MCHR1 antag 54*.
For CCN(C[C@H]1N[C@@](Cc2ccccc2)(C(=O)OC)[C@H]2C(=O)N(C)C(=O)[C@@H]12)C(=O)Nc1ccc(C(F)(F)F)cc1 the results were OX1R antag-1 5, GalR3 antag -5, CHO parental Ca -20 and OX1R antag-2 -14.
Cc1nn2c(NCCCN(C)C)c3c(nc2c1-c1ccccc1)CCCC3 was read as OX1R antag-1 4, GalR3 antag -9, CHO parental Ca -18, GPR7 antag 30*, OX1R antag-2 -19, GPR7 antag cf 18 and MCHR1 antag 23*.
For COc1ccccc1C(=O)Nc1nnc([C@@H]2C[C@H](O)[C@@H](CO)O2)s1 the results were GalR3 antag 1.
`O=c1c2ccccc2ncn1-c1ccccc1C(F)(F)F` gave OX1R antag-1 15, GalR3 antag 0, CHO parental Ca -18, GPR7 antag -6 and OX1R antag-2 -20.
For Clc1ccc(-c2csc(=Nc3cccnc3)n2CCCn2ccnc2)cc1Cl the results were OX1R antag-1 38, GalR3 antag 1, CHO parental Ca -24, GPR7 antag 28*, OX1R antag-2 -31, GPR7 antag cf 28* and MCHR1 antag 40*.
`COc1ccc(NCc2nnc(SCC(=O)Nc3ccc(OC)cc3)n2C)cc1` gave OX1R antag-1 26, GalR3 antag -5, CHO parental Ca 1, GPR7 antag -10 and OX1R antag-2 -16.
COc1ccccc1N1CCN(C(=O)/C=C/c2cccc([N+](=O)[O-])c2)CC1 was read as OX1R antag-1 3, GalR3 antag -6, CHO parental Ca -16, GPR7 antag 32*, OX1R antag-2 -13, GPR7 antag cf 16 and MCHR1 antag 33*.
For COC(=O)[C@@]1(Cc2ccc(F)cc2)[C@H]2c3cc(C(=O)N(C)C)n(Cc4ccc(OC)c(OC)c4)c3C[C@H]2CN1C(=O)c1ccccc1 the results were OX1R antag-1 5, GalR3 antag -9, CHO parental Ca -16, GPR7 antag 10 and OX1R antag-2 -20.
For COC(=O)[C@@H](Cc1c[nH]c2ccccc12)NC(=O)CCC(=O)c1ccc(Br)cc1 the results were OX1R antag-1 13, GalR3 antag -11, CHO parental Ca -15, OX1R antag-2 -3 and MCHR1 antag 14.
`COc1ccc(CCn2c(SCCN3CCCCC3)nc3ccccc3c2=O)cc1OC` gave OX1R antag-1 8, GalR3 antag -9, CHO parental Ca -15, GPR7 antag 36*, OX1R antag-2 -40, GPR7 antag cf 30* and MCHR1 antag 35*.
`Cc1ccc2c(c1)c1c3n2CCN(C(=O)C2CC2)C3CCC1` (configuration not stated) gave OX1R antag-1 12, GalR3 antag 2, CHO parental Ca -25, GPR7 antag -12 and OX1R antag-2 -28.
`Nc1cccc(-c2nc3ccc(C(=O)c4ccccc4)cc3[nH]2)c1` gave OX1R antag-1 30, GalR3 antag -3, CHO parental Ca 5, GPR7 antag 43*, OX1R antag-2 0, GPR7 antag cf 27* and MCHR1 antag 63*.
O=[N+]([O-])c1ccc(C2CC(c3ccccc3)=Nc3ccccc3S2)cc1 (configuration not stated) was read as OX1R antag-1 8, GalR3 antag -6, CHO parental Ca -28, GPR7 antag 18, OX1R antag-2 -12, GPR7 antag cf -1 and MCHR1 antag 74*.
